miR122 inh – miR-122 Renilla sensor signal increase in Huh7, primary screen, miR-122 inhibitor project, cell-based, single point, plate reader. Huh7 miR-122 Renilla luciferase sensor, 48 h; neutral wells = 0, positive control = 100. activation (reporter increase), % at 12.5 µM. actives 0.3% (n = 340,000);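 active = mean replicate activation score at least 90 and every replicate individually at or above 90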;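 note: higher luciferase means less miR-122 activity so hits act as miR-122 inhibitors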
SR-BI DiI inh – inhibitors of SR-BI mediated HDL lipid uptake, primary screen, ldlA[mSR-BI] cells, fluorescence, single point; ldlA[mSR-BI] CHO cells, DiI-HDL uptake fluorescence, 3 h; inhibition, % at 12.5 µM; actives 0.96% (n = 320,000);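 active = mean replicate inhibition of at least 70% and a set share of replicates each scoring 70 or more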;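 note: 0% = median of neutral control wells and 100% = median of positive control wells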
Target sequence (Q61009 whole entry, looked up): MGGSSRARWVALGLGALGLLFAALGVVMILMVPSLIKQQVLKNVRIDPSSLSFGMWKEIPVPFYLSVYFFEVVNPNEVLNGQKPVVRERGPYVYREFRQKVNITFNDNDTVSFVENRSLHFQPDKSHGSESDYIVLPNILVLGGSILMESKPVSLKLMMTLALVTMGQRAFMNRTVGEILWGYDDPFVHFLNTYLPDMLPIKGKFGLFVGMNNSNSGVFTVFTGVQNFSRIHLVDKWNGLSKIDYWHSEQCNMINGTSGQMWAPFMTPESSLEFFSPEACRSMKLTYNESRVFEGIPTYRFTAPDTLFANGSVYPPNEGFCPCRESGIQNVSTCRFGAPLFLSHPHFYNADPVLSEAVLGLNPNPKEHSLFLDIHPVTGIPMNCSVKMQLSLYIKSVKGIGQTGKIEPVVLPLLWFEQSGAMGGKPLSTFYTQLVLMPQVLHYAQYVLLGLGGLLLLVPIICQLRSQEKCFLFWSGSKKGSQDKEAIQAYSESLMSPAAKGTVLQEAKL
CAL PDZ FP-1 – untagged CAL PDZ binding inhibitors, primary screen, biochemical, fluorescence polarization, HTS | actives 0.92% (n = 300,000) | purified CAL PDZ, TMR-peptide fluorescence polarization, 1 h | Golgi-associated PDZ and coiled-coil motif-containing protein (Homo sapiens), Q9HD26 | inhibition, % at 24.9 µM;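 active = mean inhibition of at least 30% with at least half of replicates also reaching 30%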;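 note: 0% = DMSO neutral control and 100% = excess unlabeled competitor peptide PRC23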
ARNT TACC3 PPI – disruptors of ARNT/TACC3 protein interaction, primary screen, biochemical, AlphaScreen, single concentration. inhibition, % at 9.99 µM. actives 0.66% (n = 390,000). Transforming acidic coiled-coil-containing protein 3 (Homo sapiens), Q9Y6A5. AlphaScreen His-ARNT PAS-B/GST-TACC3 binding, luminescence; TACC3 fragment carries E629A point mutation;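 active = mean inhibition of replicates at least 50% and at least half of replicates each reaching 50%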;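 note: 0% = complete ARNT plus TACC3 wells and 100% = ARNT alone without TACC3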
CAL PDZ FP-2 – CAL PDZ peptide-binding inhibitors, primary screen, biochemical, fluorescence polarization, Cer-tagged CAL PDZ, HTS | purified CAL PDZ, TMR-peptide fluorescence polarization, 1 h | actives 0.02% (n = 330,000) | inhibition, % at 20 µM | Golgi-associated PDZ and coiled-coil motif-containing protein (Homo sapiens), Q9HD26 | AID 504414, 2011;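 active = highest replicate inhibition of at least 40%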;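 note: plate controls were DMSO neutral control wells for no effect and unlabeled competitor peptide control wells for full effect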
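System: tagged CAL PDZ domain. Schedule: 1 h room-temperature incubation prior to read. Signal: fluorescence polarization (mP). Measure: percent inhibition from loss of millipolarization.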
SR-BI uptake up – activators of SR-BI mediated DiI-HDL uptake, primary screen, ldlA[mSR-BI] CHO cells, DiI fluorescence; AID 504775, 2011; actives 0.096% (n = 320,000); activation, % at 12.5 µM; 3 h; 100 = double the neutral-control signal;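 active = mean replicate activation of at least 60% and every replicate at or above 60%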;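 note: 0% = median plate neutral-control signal and 100% = twice that signal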
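Test system: SR-BI-overexpressing, LDLR-lacking CHO cells. Measured by: DiI fluorescence, bottom read. Medium: Ham's F12 with 0.5% BSA, HEPES 25 mM, pH 7.4. Timing: 3 h uptake period with compound, 37 °C.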
* = called active by the depositor; i = inactive; . = no result shown; + = active, no number; [ ] = dose if it differs, or a comment. Only some compounds are listed: those with a hit (about 2.1% of all), similar ones and a draw of the others.

SMILES | miR122 inh | SR-BI DiI inh | CAL PDZ FP-1 | ARNT TACC3 PPI | CAL PDZ FP-2 | SR-BI uptake up
COc1ccc(C#Cc2ccc([C@@H]3[C@H]4CN(C(=O)Cc5cccnc5)CCCCN4[C@H]3CO)cc2)cc1 | -15.2[16.7 µM] | . | . | -2.7 | . | .
COC(=O)[C@H]1[C@H](CO)[C@H]2Cn3c(ccc(C4=CCCC4)c3=O)[C@@H]1N2CC1CCCCC1 | -6.8[16.7 µM] | . | . | 3.6 | . | .
Cc1nc2ccccc2c(=O)n1-c1cccc(O)c1 | -15.3 | -1.9 | 0.3 | -1.9 | . | 1.9
Cc1cc(N(CCCl)CCCl)ccc1C=NNC(=O)c1cccnc1 | -2.8 | 88.8* | -1.5 | 1.2 | -1.2 | -88.8
O=C(Cc1ccccn1)N1CCCCN2[C@H](CO)[C@H](c3ccc(Br)cc3)[C@H]2C1 | 1.6[16.7 µM] | . | . | -5.6 | . | .
COC(=O)[C@@H]1[C@@H](CO)[C@@H]2Cn3c(ccc(-c4ccccc4OC)c3=O)[C@H]1N2Cc1ccccc1 | . | . | . | 1.7 | . | .
CCN(CC)c1ccc(/C=C/[N+](=O)[O-])cc1 | -5.0 | 4.4 | 2.7 | . | -2.7 | -4.4
COc1ccc(-c2cc(=Nc3ccccc3)c3cc(C)ccc3o2)cc1 | 18.1 | 50.1 | -0.2 | 5.2 | -2.7 | -50.1
COc1cc(/C=C/[N+](=O)[O-])ccc1O | . | -80.8 | -1.6 | . | 0.6 | 80.8*
CC(=O)O[C@@H]1CC[C@]2(C)C3CC[C@]4(C)C(=O)[C@H](O)CC4C3[C@@H](OC(C)=O)C[C@H]2C1 (stereo partly drawn) | 0.2 | -40.7 | 78.1* | -1.7 | -1.1 | 40.7
COC(=O)[C@H]1[C@H](CO)[C@H]2Cn3c(ccc(/C=C/c4ccccc4)c3=O)[C@@H]1N2Cc1ccccc1F | . | . | . | -31.4 | . | .
COc1cc(OC)c(OC)cc1/C=C1\C(=O)NC(=O)N(Cc2ccccc2)C1=O | -4.1 | -15.2 | 67.0* | 11.2 | 0.1 | 15.2
CC(=NNC(=S)N1CC2CCC(CC2)C1)c1nccs1 | -7.0 | 52.9 | -4.3 | 71.6* | -1.0 | -52.9
Nc1cc(Cl)c2nonc2c1[N+](=O)[O-] | . | -69.8 | 0.5 | 5.8 | 0.1 | 69.8*
Cc1ccc(-c2nc3ccccc3c(=O)n2-c2cccc(O)c2)cc1 | 1.6 | 32.7 | 57.5* | -1.1 | -2.7 | -32.7
O=C(c1ccc2c(c1)OCO2)C1CCCN(CC2CCCCC2)C1 (stereo not drawn) | . | -18.5 | 78.4* | -1.6 | -1.5 | 18.5
CCCCn1c(O)c(C(C)=NCc2cc(OC)cc(OC)c2)c(=O)[nH]c1=O | -5.6 | -9.2 | -4.0 | 26.3* | -3.0 | 9.2
COC(=O)[C@H]1[C@H](CO)[C@H]2Cn3c(ccc(-c4ccccc4F)c3=O)[C@@H]1N2C(C)=O | 1.0[16.7 µM] | . | . | -5.4 | . | .
Cc1nc2ccc(Cl)cc2c(=O)n1-c1ccc([N+](=O)[O-])cc1 | -6.4 | -7.0 | 75.0* | -8.3 | . | 7.0
COc1ccc(-c2ccc3c(c2)CN(C(=O)CCc2ccccc2)Cc2cnnn2-3)cc1 | 2.6 | . | . | . | . | .
COc1ccccc1-n1c(O)c(/C=N/NC(=S)Nc2ccccc2)c(=O)[nH]c1=S | -7.8 | -10.0 | -2.6 | 19.4 | -0.5 | 10.0
COC(=O)[C@@H]1[C@@H](CO)[C@@H]2Cn3c(ccc(-c4ccccc4)c3=O)[C@H]1N2S(=O)(=O)c1ccccc1C | -1.9[16.7 µM] | . | . | -15.7 | . | .
COc1ccc(Cn2c(O)c(/C=N/NC(=O)c3ccncc3)c(=O)[nH]c2=O)cc1 | -2.2 | -2.0 | 2.0 | 58.0* | 1.3 | 2.0
O=c1[nH]c(=O)n(Cc2ccco2)c(O)c1/C=N/N1CCCCC1 | . | -14.0 | -3.9 | + | -0.7 | 14.0
COc1ccc(CCn2c(O)c(/C=N/N3CCCCC3)c(=O)[nH]c2=O)cc1OC | . | -12.9 | -4.5 | -10.0 | -0.6 | 12.9
SMILES | miR122 inh | SR-BI DiI inh | CAL PDZ FP-1 | ARNT TACC3 PPI | CAL PDZ FP-2 | SR-BI uptake up
COc1ccc(-c2ccc3c(c2)CN(C(=S)NCCc2ccccc2)Cc2cnnn2-3)cc1 | 119.1* | . | . | . | . | .
COc1ccc(Br)cc1CN1CCN(C(=O)Cc2ccccc2)CC1 | 1.5 | i | -2.3 | 8.4 | -1.4 | 724.7*
CCn1c(O)c(/C=N/NC(=O)c2ccccc2)c(=O)[nH]c1=S | . | 37.6 | 74.2* | 63.1* | -0.3 | -37.6
O=C(Cc1cccnc1)N1CCCCN2[C@@H](CO)[C@@H](c3ccc(/C=C/c4ccccc4)cc3)[C@@H]2C1 | -1.0[16.7 µM] | . | . | 7.4 | . | .
CCCCn1c(N)c(C(=O)OCCOC)c2nc3ccccc3nc21 | 12.5 | . | . | . | . | .
CCn1c(NN=O)nc2ccccc21 | . | -11.7 | -2.3 | 48.3* | -4.0 | 11.7
COc1ccc(Cn2c(O)c(/C=N/NC(=O)c3ccccc3)c(=O)[nH]c2=O)cc1 | 2.2 | 80.6* | -5.5 | 39.9 | -2.2 | -80.6
COC(=O)[C@@H]1[C@@H](CO)[C@@H]2Cn3c(ccc(-c4ccncc4)c3=O)[C@H]1N2S(=O)(=O)c1ccccc1F | 7.5[16.7 µM] | . | . | -4.2 | . | .
O=C(CCN1CCOCC1)NCC(=O)Nc1ccc(Br)cc1C(=O)c1ccccc1 | -5.2 | 12.4 | 35.6* | 0.1 | -2.4 | -12.4
CCCCCCn1c(O)c(/C=N/N2CCCCCC2)c(=O)[nH]c1=O | . | -150.7 | -4.6 | -1.3 | 0.0 | 150.7*
CCCN1[C@@H]2c3ccc(-c4ccc(OC)cc4)c(=O)n3C[C@H]1[C@H](CO)[C@H]2C(=O)OC | 1.8[16.7 µM] | . | . | 1.9 | . | .
COc1cc(/C=C2/C(=O)NC(=O)N(c3ccccc3)C2=O)ccc1O | . | -14.8 | 0.2 | + | -0.2 | 14.8
O=c1[nH]c(O)c(C=NCCc2ccccc2)c(=O)[nH]1 | . | -14.6 | 83.9* | -1.4 | -0.8 | 14.6
O=c1[nH]c(=O)n(Cc2ccco2)c(O)c1C=NC1CC1 | -0.4 | -16.8 | -3.8 | 29.1 | 0.1 | 16.8
N#Cc1cccc(-c2ccc([C@H]3[C@H](CO)N4CCCCN(C(=O)Cc5ccccc5)C[C@@H]34)cc2)c1 | -13.9[16.7 µM] | . | . | 1.1 | . | .
COc1ccc(CN2CCN(C(=O)Cc3ccccc3)CC2)c(OC)c1 | . | -5.0 | -0.7 | -6.2 | 0.9 | 5.0
COC(=O)C[C@H]1CC[C@@H]2NC[C@@H](O)COC[C@H]2O1 | 4.1[16.7 µM] | . | . | -5.1 | . | .
COc1cccc(CN2CCN(C(=O)COc3ccc4ccccc4c3)CC2)c1 | -0.6 | 86.0* | 8.3 | -9.0 | -1.1 | -86.0
COc1ccc(Cn2c(O)c(C=NCCCn3ccnc3)c(=O)[nH]c2=O)cc1 | -2.1 | -6.4 | 7.2 | -1.7 | -1.0 | 6.4
